Our source for the viability, differential viability (reversal) and inhibition values is PubChem BioAssay.

The source made the active and inactive calls.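 The calls were made as follows, unless noted: active = viability at or under a set limit in both replicates, limit being median viability minus 3 SD (cut at about 48% in these data, passing the limit was not always enough); inconclusive = at or under the limit in just one replicate; inactive = at or above the limit in both replicates.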

The nature of assay [1]: HUVEC growth inhibition – cell-based, human, primary screen (AID 575;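 active = viability at or below 30% in both replicate assays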;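 also: 100% = median of untreated cell wells with 0.1% DMSO on each plate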). As to conditions: HUVEC proliferation, CellTiter-Glo luminescence, 72 h; at 10 µM; stronger effect = lower value. The procedure, abridged: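 System: primary human umbilical vein endothelial cells; Quantity: 1250 endothelial cells in each well; Buffer or medium: supplemented EBM, 2% fetal bovine serum; Doses: one dose, 10 µM final, 0.1% DMSO; Incubation: 72 h compound incubation; Technique: ATP-based CellTiter-Glo luminescent read; Evaluation: percent of median DMSO-control luminescence; Controls: vehicle and MePR control wells.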
On the technique in general: ATP-based viability assays read luminescence as a measure of living cells.

A short description of assay [2]: growth inhibitors of H69AR lung tumor, primary screen, human, duplicate replicates (AID 580).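 Also: 100% = mean luminescence of untreated wells and 0% = no signal.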 As to conditions: H69AR lung tumor cells viability, ATP luminescence, 72 h; at 10 µM; stronger effect = lower value.
The nature of assay [3]: reversal of MRP1-mediated doxorubicin resistance, pilot screen, H69AR cells, doxorubicin co-treatment (AID 601;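 active = viability loss from added drug above about 55%, and viability with drug at most 40%, in both replicates, limit read from the data, passing the limit was not always enough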). To be noted: CellTiter-Glo, 72 h, at 10 µM; for differential viability (reversal): stronger effect = higher value.
Assay [4] is described as follows: 384-well plate pilot, post-Golgi transport modulator project, inhibition of yeast transport mutant growth (AID 636; in the data active = inhibition above about 31%). To be noted: absorbance 615 nm, about 18 h, stronger effect = higher value.
Assay [5] is described as follows: growth suppression of yeast trafficking mutant, preliminary HTS, modulators of trafficking downstream of Golgi apparatus project, 1536-format plate, OD 615 nm (AID 637; in the data active = inhibition above about 30%). To be noted: yeast transport mutant growth, absorbance 615 nm, 18 h; stronger effect = higher value.
[6] abbreviates: H69AR cells + 2 uM doxorubicin, measured here: viability with 2 uM doxorubicin, stronger effect = lower value.
Where [7] appears, read: H69AR cells, compound alone cytotoxicity.

As to `O=C(CN(c1ccc(F)cc1)S(=O)(=O)c1ccc2c(c1)OCCO2)NCC1CCCO1` (stereo not given), the viability (usually a read-out of living cells in per cent, often relative to untreated cells) is 96.5% (inactive) in assay [1], 100% (inactive) in assay [2], 87.1% in assay [3] (setting [6]) and 100% in assay [3] (setting [7]). Also, the differential viability (reversal) in assay [3] (H69AR cells + 2 uM doxorubicin) was 13.4% (inactive). Also, the values for the inhibition in assay [4] and in assay [5] were -3.42% (inactive) and 2.54% (inactive), respectively.

Consider `COc1cc(NC(=O)Nc2cccc(Cl)c2)c(OC)cc1NC(=O)CN1CCCCC1`, for which the viability in assay [1] is 20.3% (active); in assay [2], 3.06% (active); in assay [3] (setting [6]), 13%; in assay [3] (setting [7]), 3.06%. The differential viability (reversal) in assay [3] (H69AR cells + 2 uM doxorubicin) was -9.94% (inactive). In addition, the inhibition – broadly, the relative decrease from the control value, in per cent – in assay [4] is -6.27% (inactive); in assay [5] it was -0.95% (inactive).

Turning to `COCC(=O)Nc1sc2c(c1C(=O)OC)CCC(C)C2` (stereo not given), the viability is 88.4% (inactive) in assay [1], 94.8% (inactive) in assay [2], 90.3% in assay [3] (setting [6]) and 94.8% in assay [3] (setting [7]). Moreover, the differential viability (reversal) in assay [3] (H69AR cells + 2 uM doxorubicin) is 4.53% (inactive). Besides, the inhibition in assay [4] is -2.76% (inactive); in assay [5] it was 5.08% (inactive).

With `COc1cccc(Nc2nc(=O)[nH]nc2C)c1`, the viability is 75.7% (inactive) in assay [1], 87.3% (inactive) in assay [2], 76.4% in assay [3] (setting [6]) and 87.3% in assay [3] (setting [7]). Moreover, in assay [3] (H69AR cells + 2 uM doxorubicin), the differential viability (reversal) is 10.9% (inactive). Moreover, the inhibition in assay [4] is -2.08% (inactive); in assay [5], 8.57% (inactive).

On to `CC(C)NC(=O)c1ccccc1NC(=O)c1ccccc1N(C)S(C)(=O)=O`, for which the viability in assay [1] was 103% (inactive); in assay [2], 88.9% (inactive); in assay [3] (setting [6]) it was 93%; in assay [3] (setting [7]), 88.9%. The differential viability (reversal) in assay [3] (H69AR cells + 2 uM doxorubicin) is -4.12% (inactive). Further, the inhibition was -7.37% (inactive) in assay [4] and 1.9% (inactive) in assay [5].

For `CN=C(Nc1ccc2c(c1)OCO2)SC1CC(=O)N(c2ccccc2)C1=O` (stereo not given), the viability is 78.3% (inactive) in assay [1], 82.3% (inactive) in assay [2], 82.3% in assay [3] (setting [6]) and 82.3% in assay [3] (setting [7]). Also, the differential viability (reversal) in assay [3] (H69AR cells + 2 uM doxorubicin) is -0.04% (inactive). In addition, the inhibition was -4.93% (inactive) in assay [4] and -0.79% (inactive) in assay [5].

Regarding `COC(=O)c1ccc(CSc2nc3ccccc3c(=O)n2Cc2ccco2)o1`, the viability in assay [1] was 81.2% (inactive); in assay [2] it was 84.4% (inactive); in assay [3] (setting [6]), 92.3%; in assay [3] (setting [7]), 84.4%. For the same molecule, in assay [3] (H69AR cells + 2 uM doxorubicin), the differential viability (reversal) was -7.85% (inactive). Further, the results for the inhibition in assay [4] and in assay [5] were -4.94% (inactive) and -1.11% (inactive), respectively.

Turning to `O=C(CCCCn1c(=O)[nH]c2ccsc2c1=O)NCc1cccnc1`, the viability in assay [1] is 96.3% (inactive); in assay [2], 99.1% (inactive); in assay [3] (setting [6]), 97.1%; in assay [3] (setting [7]), 99.1%. In addition, in assay [3] (H69AR cells + 2 uM doxorubicin), the differential viability (reversal) is 2.01% (inactive). In addition, the inhibition in assay [4] is -1.18% (inactive); in assay [5], -0.63% (inactive).

For the molecule `O=C(c1ccc(CNS(=O)(=O)c2cccc(C(F)(F)F)c2)cc1)N1CCOCC1`, the viability in assay [1] is 102% (inactive); in assay [2], 92.9% (inactive); in assay [3] (setting [6]) it was 80.9%; in assay [3] (setting [7]) it was 92.9%. Also, the differential viability (reversal) in assay [3] (H69AR cells + 2 uM doxorubicin) was 12% (inactive). In addition, the inhibition in assay [4] was -8.67% (inactive); in assay [5] it was 1.43% (inactive).

In the case of `O=C(O)Cn1nc2ccccc2n1`, the viability in assay [1] is 108% (inactive); in assay [2], 93.9% (inactive); in assay [3] (setting [6]), 90.3%; in assay [3] (setting [7]) it was 93.9%. The differential viability (reversal) in assay [3] (H69AR cells + 2 uM doxorubicin) is 3.65% (inactive). The inhibition was -4% (inactive) in assay [4] and 8.73% (inactive) in assay [5].

As for `COc1cccc(Oc2ccc(N)cc2)c1`, the viability was 74.9% (inactive) in assay [1], 74.8% (inactive) in assay [2], 81.7% in assay [3] (setting [6]) and 74.8% in assay [3] (setting [7]). Further, in assay [3] (H69AR cells + 2 uM doxorubicin), the differential viability (reversal) was -6.83% (inactive). The inhibition was 0% (inactive) in assay [4] and -3.33% (inactive) in assay [5].

`COc1ccccc1C(=O)NCCNC(=O)c1ccco1`: the viability in assay [1] is 112% (inactive); in assay [2] it was 91.6% (inactive); in assay [3] (setting [6]), 96.5%; in assay [3] (setting [7]), 91.6%. For the same molecule, the differential viability (reversal) in assay [3] (H69AR cells + 2 uM doxorubicin) is -4.88% (inactive). Moreover, the inhibition in assay [4] is -4.53% (inactive); in assay [5], 0.48% (inactive).

Regarding `C=CCn1c(=O)[nH]c2cc(C(=O)N3CCN(c4ccc(C(C)=O)cc4)CC3)ccc2c1=O`, the viability in assay [1] is 68.5% (inactive); in assay [2] it was 92.4% (inactive); in assay [3] (setting [6]), 79%; in assay [3] (setting [7]), 92.4%. In addition, the differential viability (reversal) in assay [3] (H69AR cells + 2 uM doxorubicin) was 13.4% (inactive). Further, the values for the inhibition in assay [4] and in assay [5] were -1.97% (inactive) and -5.71% (inactive), respectively.

As for `COc1cccc(Nc2c(F)c(F)c(F)c(F)c2C(=O)O)c1`, the viability in assay [1] was 92.2% (inactive); in assay [2], 99.7% (inactive); in assay [3] (setting [6]), 90.5%; in assay [3] (setting [7]), 99.7%. Moreover, in assay [3] (H69AR cells + 2 uM doxorubicin), the differential viability (reversal) is 9.22% (inactive). Further, the inhibition in assay [4] is -5.84% (inactive); in assay [5] it was -1.27% (inactive).

`O=C(CCN1CCN(CCO)CC1)Nc1ccc(OCc2ccccc2)cc1`: the viability in assay [1] is 76.5% (inactive); in assay [2], 88.9% (inactive); in assay [3] (setting [6]), 82.9%; in assay [3] (setting [7]) it was 88.9%. Besides, the differential viability (reversal) in assay [3] (H69AR cells + 2 uM doxorubicin) is 6.03% (inactive). For the same molecule, the inhibition was -2.6% (inactive) in assay [4] and -6.67% (inactive) in assay [5].

For `O=C(Nc1nc(-c2ccc(S(=O)(=O)N3CCCC3)cc2)cs1)C1COc2ccccc2O1` (stereo not given), the viability in assay [1] is 79.1% (inactive); in assay [2], 90.3% (inactive); in assay [3] (setting [6]) it was 91.8%; in assay [3] (setting [7]), 90.3%. In assay [3] (H69AR cells + 2 uM doxorubicin), the differential viability (reversal) is -1.52% (inactive). In addition, the inhibition in assay [4] is -3.73% (inactive); in assay [5], -6.83% (inactive).

On to `O=C(Nc1ccccc1C(=O)N1CCOCC1)C1COc2ccccc2O1` (stereo not given), for which the viability in assay [1] is 100% (inactive); in assay [2], 103% (inactive); in assay [3] (setting [6]), 96.6%; in assay [3] (setting [7]), 103%. For the same molecule, the differential viability (reversal) in assay [3] (H69AR cells + 2 uM doxorubicin) is 6.71% (inactive). The results for the inhibition in assay [4] and in assay [5] were -0.53% (inactive) and 0% (inactive), respectively.

For the molecule `O=C(O)C1CSC2c3ccccc3C(=O)N12` (stereo not given), the viability was 104% (inactive) in assay [1], 103% (inactive) in assay [2], 87.6% in assay [3] (setting [6]) and 103% in assay [3] (setting [7]). Moreover, the differential viability (reversal) in assay [3] (H69AR cells + 2 uM doxorubicin) is 15.4% (inactive). For the same molecule, the figures for the inhibition in assay [4] and in assay [5] were -1.04% (inactive) and 3.81% (inactive), respectively.

For the molecule `O=C(Nc1nc(-c2ccc(S(=O)(=O)N3CCCCCC3)cc2)cs1)c1cccs1`, the viability in assay [1] was 73.6% (inactive); in assay [2], 64.6% (inactive); in assay [3] (setting [6]), 69.2%; in assay [3] (setting [7]) it was 64.6%. For the same molecule, the differential viability (reversal) in assay [3] (H69AR cells + 2 uM doxorubicin) is -4.63% (inactive). Also, the inhibition in assay [4] is -6.62% (inactive); in assay [5] it was -3.81% (inactive).

For the molecule `Cc1ccc(Nc2nc(CSc3nnc(-c4cccs4)o3)cs2)cc1`, the viability in assay [1] is 78.7% (inactive); in assay [2], 90.5% (inactive); in assay [3] (setting [6]), 92.2%; in assay [3] (setting [7]) it was 90.5%. In addition, in assay [3] (H69AR cells + 2 uM doxorubicin), the differential viability (reversal) was -1.67% (inactive). In addition, the inhibition in assay [4] was -4.8% (inactive); in assay [5], -2.22% (inactive).
